# Assay results reported in ChEMBL document CHEMBL1132437, “Synthesis and antimicrobial activity of 4H-4-oxoquinolizine derivatives: consequences of structural modification at the C-8 position” (1999).
# Assays:
# Format in all cases: functional
# [1] = tested on: Enterococcus faecium; assay: In vitro antibacterial activity against gram-positive Enterococcus faecium ATCC 8043
# Method in brief: (§1)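 Agar dilution MIC determination following the National Committee for Clinical Laboratory Standards recommendations.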
# [2] = tested on: Escherichia coli; assay: In vitro antibacterial activity against gram negative Escherichia coli KNK 437; method in brief: as §1
# [3] = tested on: Pseudomonas aeruginosa; assay: In vitro antibacterial activity against gram negative P. aeruginosa DPHP 5263; method in brief: as §1
# [4] = tested on: Staphylococcus aureus; assay: In vitro antibacterial activity against gram-positive Staphylococcus aureus 1775; method in brief: as §1
# [5] = tested on: Staphylococcus aureus; assay: In vitro antibacterial activity against gram-positive Staphylococcus aureus NCTC 10649M; method in brief: as §1
# [6] = tested on: Streptococcus pyogenes; assay: In vitro antibacterial activity against gram positive Streptococcus pyogenes 930; method in brief: as §1
# [7] = tested on: Pseudomonas aeruginosa; assay: In vitro antibacterial activity against Gram-negative Pseudomonas aeruginosa 5007; method in brief: as §1
# [8] = tested on: Burkholderia cepacia; assay: In vitro antibacterial activity against gram negative Pseudomonas cepacia 2961; method in brief: as §1
# [9] = Enterococcus faecium, ATCC 8043, read-out: MIC
# [10] = Escherichia coli, read-out: MIC
# [11] = Pseudomonas aeruginosa, read-out: MIC
# [12] = Pseudomonas aeruginosa, DPHP 5263, read-out: MIC
# [13] = Burkholderia cepacia, read-out: MIC
# [14] = Staphylococcus aureus, read-out: MIC
# [15] = Staphylococcus aureus, NCTC 10649, read-out: MIC
# [16] = Streptococcus pyogenes, read-out: MIC
Compound,MIC [1] [µg/mL],MIC [2] [µg/mL],MIC [3] [µg/mL],MIC [4] [µg/mL],MIC [5] [µg/mL],MIC [6] [µg/mL],"MIC [1, 9] [µg/mL]","MIC [2, 10] [µg/mL]","MIC [7, 11] [µg/mL]","MIC [3, 12] [µg/mL]","MIC [8, 13] [µg/mL]","MIC [4, 14] [µg/mL]","MIC [5, 15] [µg/mL]","MIC [6, 16] [µg/mL]",MIC [7] [µg/mL],MIC [8] [µg/mL]
Cc1c(N2C[C@@H](N)[C@@H](C3CC3)C2)c(F)cn2c(=O)c(C(=O)O)cc(C3CC3)c12 (stereo in doubt),0.05,0.1,12.5,0.39,0.005,0.02,–,–,–,–,–,–,–,–,–,–
Cc1c(N2CC[C@H](NCC(F)(F)F)C2)c(F)cn2c(=O)c(C(=O)O)cc(C3CC3)c12,–,–,–,–,–,–,0.39,1.56,3.1,> 100,3.1,0.78,0.02,0.39,–,–
Cc1c(N2CCCC(N)C2)c(F)cn2c(=O)c(C(=O)O)cc(C3CC3)c12 (centres undefined),–,–,–,–,–,–,0.05,0.1,0.2,3.1,0.78,0.39,0.01,0.02,–,–
Cc1c(N2CCC(CN)C2)c(F)cn2c(=O)c(C(=O)O)cc(C3CC3)c12 (centres undefined),–,–,–,–,–,–,0.01,0.05,–,–,0.39,0.39,0.002,–,–,–
Cc1c(N2C[C@@H](N)[C@H](C3CC3)C2)c(F)cn2c(=O)c(C(=O)O)cc(C3CC3)c12 (stereo in doubt; 3t),–,–,–,–,0.01,–,0.1,0.1,0.78,6.2,0.78,0.78,–,0.05,–,–
Cc1c(N2C[C@H](N)[C@H](C3CC3)C2)c(F)cn2c(=O)c(C(=O)O)cc(C3CC3)c12,–,–,–,–,–,–,0.1,0.2,0.39,12.5,1.56,0.78,0.02,0.1,–,–
CN[C@H]1CCN(c2c(F)cn3c(=O)c(C(=O)O)cc(C4CC4)c3c2C)C1,–,–,–,–,–,–,0.1,0.05,0.2,–,1.56,1.56,0.02,0.05,–,–
Cc1c(N2C[C@@H]3OCC[C@]3(CN)C2)c(F)cn2c(=O)c(C(=O)O)cc(C3CC3)c12,–,–,–,–,–,–,0.05,0.2,0.39,6.2,3.1,0.78,0.005,–,–,–
CN[C@@H]1CN(c2c(F)cn3c(=O)c(C(=O)O)cc(C4CC4)c3c2C)C[C@H]1C (stereo in doubt),–,0.05,3.1,0.39,–,0.02,0.1,–,0.2,–,0.78,–,0.01,–,–,–
Cc1c(N2CC[C@@H]3CNC[C@@H]32)c(F)cn2c(=O)c(C(=O)O)cc(C3CC3)c12,–,–,–,–,–,–,0.1,0.2,–,–,3.1,6.2,0.05,–,–,–
Cc1c(N2CCCN2C)c(F)cn2c(=O)c(C(=O)O)cc(C3CC3)c12,–,–,–,–,–,–,0.39,3.1,3.1,> 100,1.56,3.1,0.02,0.39,–,–
Cc1c(N2C[C@H]3CCNC[C@@H]3C2)c(F)cn2c(=O)c(C(=O)O)cc(C3CC3)c12,–,–,–,–,–,–,0.2,0.2,0.39,6.2,0.39,6.2,0.05,0.05,–,–
CN[C@H]1CN(c2c(F)cn3c(=O)c(C(=O)O)cc(C4CC4)c3c2C)C[C@@H]1C,–,–,–,–,–,–,0.2,0.2,3.1,12.5,0.78,0.78,0.05,0.1,–,–
Cc1c(N2CCC(O)C2)c(F)cn2c(=O)c(C(=O)O)cc(C3CC3)c12 (centres undefined),–,–,–,–,–,–,0.05,0.2,–,–,0.1,0.2,0.005,–,–,–
Cc1c(N2CCC(CNCCF)C2)c(F)cn2c(=O)c(C(=O)O)cc(C3CC3)c12 (centres undefined),–,–,–,–,–,–,0.02,0.2,0.78,12.5,3.1,0.1,0.002,0.002,–,–
Cc1c(N2C[C@@H]3CCCN[C@@H]3C2)c(F)cn2c(=O)c(C(=O)O)cc(C3CC3)c12,–,–,–,–,–,–,0.1,0.1,0.39,–,1.56,0.78,0.02,0.05,–,–
Cc1c(N2C[C@@H]3CCCC[C@]3(N)C2)c(F)cn2c(=O)c(C(=O)O)cc(C3CC3)c12,–,–,–,–,–,–,0.2,0.78,1.56,25,1.56,1.56,0.05,0.2,–,–
Cc1c(N2CC[C@@H]3CCNC[C@@H]32)c(F)cn2c(=O)c(C(=O)O)cc(C3CC3)c12,–,–,–,–,–,–,0.2,0.39,0.78,6.2,3.1,6.2,0.05,–,–,–
Cc1c(N2CCCCC2)c(F)cn2c(=O)c(C(=O)O)cc(C3CC3)c12,–,–,–,–,–,–,0.39,3.1,3.1,> 100,3.1,0.78,0.05,0.2,–,–
Cc1c(N2CC[C@@H](C)[C@@H](N)C2)c(F)cn2c(=O)c(C(=O)O)cc(C3CC3)c12,–,–,–,–,–,–,0.39,0.78,1.56,12.5,6.2,3.1,0.1,0.39,–,–
Cc1c(N2C[C@H](C)[C@@H](N)C2)c(F)cn2c(=O)c(C(=O)O)cc(C3CC3)c12,–,–,–,–,–,–,0.2,0.1,0.39,3.1,0.78,0.78,0.05,0.1,–,–
Cc1c(N2CCC(CN)(C(F)(F)F)C2)c(F)cn2c(=O)c(C(=O)O)cc(C3CC3)c12 (centres undefined),–,–,–,–,–,–,0.2,0.39,1.56,25,6.2,0.39,0.02,0.1,–,–
Cc1c(N2CC[C@H](C)[C@H](N)C2)c(F)cn2c(=O)c(C(=O)O)cc(C3CC3)c12 (stereo in doubt),0.2,0.2,–,1.56,0.05,0.1,–,–,–,–,–,–,–,–,0.78,1.56
Cc1c(N2CCC(N(C)C3CC3)C2)c(F)cn2c(=O)c(C(=O)O)cc(C3CC3)c12 (centres undefined),–,–,–,–,–,–,0.2,0.39,0.78,100,3.1,1.56,0.05,0.2,–,–
Cc1c(N2CC[C@@H](N)C2)c(F)cn2c(=O)c(C(=O)O)cc(C3CC3)c12,–,–,–,–,–,–,0.05,0.05,–,–,0.78,1.56,0.02,–,–,–
Cc1c(N2C[C@@H]3COC[C@]3(CN)C2)c(F)cn2c(=O)c(C(=O)O)cc(C3CC3)c12,–,–,–,–,–,–,0.05,0.1,6.2,6.2,6.2,3.1,0.01,0.02,–,–
